Assay results gathered from unrelated publications.
Protocols differ between the studies behind these lines.
Target: Vascular endothelial growth factor receptor 3 (FLT4, Homo sapiens, UniProt P35916)

O=C(Nc1cnn(-c2csc(C(=O)NC3COC3)c2)c1)Nc1c(F)cccc1Cl — remaining activity (enzyme activity, inhibitor; 5 µM): 86.2%
CC(=O)C1=C(C)N(c2cccc(C(F)(F)F)c2)C(=O)N[C@@H]1c1ccc(C#N)nc1 — remaining binding (cell-free assay, competition with immobilised ligand; 1 µM): 100%
Cc1ccc(C(=O)NCc2ccsc2)cc1C#Cc1cn(C(C)C)c2ncnc(N)c12 — activity vs control (enzyme activity, inhibitor; 1 µM): -1%
CNC(=O)c1cc(Oc2ccc(NC(=O)Nc3ccc(Cl)c(C(F)(F)F)c3)cc2)ccn1 — remaining signal (cell-free assay; 0.5 µM): 43%
O=C(Nc1cccnn1)N1CCC(=Cc2cccc(Oc3ccc(C(F)(F)F)cn3)c2)CC1 — remaining binding (cell-free assay, competition with immobilised ligand; 1 µM): 80%
CCN(CC)c1ccc(C2=NNC(=O)CC2C)cc1[N+](=O)[O-] (centres unmarked) — remaining activity (enzyme activity, inhibitor; 10 µM): 111%
CC(=O)N1CCC(c2ccc(C(=O)NC(=N)N)cc2C(F)(F)F)CC1 — remaining binding (cell-free assay, competition with immobilised ligand; 1 µM): 89%
Cc1cc(NC(=O)c2cccc3cc(-c4cccc5[nH]nc(N)c45)ccc23)ccc1F — activity vs control (enzyme activity, inhibitor; 0.1 µM): 1%
COc1cc2ncnc(Nc3ccc(Oc4ccccc4)c(C)c3C)c2cc1OC — inhibition (enzyme activity, inhibitor; 1 µM): 12%
CC/C(=N\NC(=O)NCc1cccc(O)c1)c1ccc(O)c(C)c1O — inhibition (enzyme activity, inhibitor; 0.1 µM): 6.1%
CC(C)(C)c1nc2c(s1)c1nc(N)ncc1c1ccc(NS(=O)(=O)c3c(F)cccc3F)c(F)c12 — remaining activity (enzyme activity, inhibitor, radiometric; 1 µM): 76%
CC(C)(O)[C@H]1CC[C@H](Nc2ccc3ncc(-c4cccc(C(F)(F)F)c4)n3n2)CC1 — remaining activity (enzyme activity, inhibitor; 1 µM): 83.5%
Cc1cnc(NC2CCOCC2)nc1-n1cnc(C(=O)NC(CN)c2cc(F)cc(Cl)c2)c1 (centres unmarked) — remaining activity (enzyme activity, inhibitor, radiometric; 1 µM): 107%
Nc1ncnc2occ(-c3ccc(NC(=O)Nc4cc(C(F)(F)F)ccc4F)cc3)c12 — remaining signal (cell-free assay; 20 µM): 0%
O=C1NC(=O)c2cc(Nc3ccc(F)cc3)c(Nc3ccc(F)cc3)cc21 — remaining signal (cell-free assay; 0.5 µM): 102%
N#CC1(c2ccccn2)CCN(Cc2cc(C(=O)N3CCCC3)c(=O)n3ccccc23)CC1 — remaining binding (cell-free assay, competition with immobilised ligand; 1 µM): 86%
COc1cc2c(Nc3ccc(Br)cc3F)ncnc2cc1OCC1CCN(C)CC1 — remaining signal (cell-free assay; 0.5 µM): 16.1%
CN(C(=O)c1ccccc1)c1cc(N(C)c2ccc3c(c2)CCc2ccc(C(=O)NCCN4CCOCC4)cc2C3=O)ccc1F — remaining binding (cell-free assay, competition with immobilised ligand; 1 µM): 87%
CC[C@H](CO)Nc1nc(NCc2ccccc2)c2ncn(C(C)C)c2n1 — remaining signal (cell-free assay; 0.5 µM): 94%
C[C@@H]1CN(c2cc(-c3n[nH]c4ccc(OC5(C)CC5)cc34)ncn2)C[C@H](C)O1 — remaining binding (cell-free assay, competition with immobilised ligand; 0.1 µM): 100%
